Active and inactive are the calls of the source. The rule behind the calls is not given here.
Tests used:
[1] = target: T1, Nuclear factor erythroid 2-related factor 2 (Homo sapiens) (UniProt Q16236); experiment: Activation of Nrf2 in human HepG2-ARE-C8 cells assessed as fold change at 12.5 uM measured after 12 hrs by luciferase reporter gene assay relative to control; assay type: cell-based; settings: filed as activator
T1 sequence (whole entry): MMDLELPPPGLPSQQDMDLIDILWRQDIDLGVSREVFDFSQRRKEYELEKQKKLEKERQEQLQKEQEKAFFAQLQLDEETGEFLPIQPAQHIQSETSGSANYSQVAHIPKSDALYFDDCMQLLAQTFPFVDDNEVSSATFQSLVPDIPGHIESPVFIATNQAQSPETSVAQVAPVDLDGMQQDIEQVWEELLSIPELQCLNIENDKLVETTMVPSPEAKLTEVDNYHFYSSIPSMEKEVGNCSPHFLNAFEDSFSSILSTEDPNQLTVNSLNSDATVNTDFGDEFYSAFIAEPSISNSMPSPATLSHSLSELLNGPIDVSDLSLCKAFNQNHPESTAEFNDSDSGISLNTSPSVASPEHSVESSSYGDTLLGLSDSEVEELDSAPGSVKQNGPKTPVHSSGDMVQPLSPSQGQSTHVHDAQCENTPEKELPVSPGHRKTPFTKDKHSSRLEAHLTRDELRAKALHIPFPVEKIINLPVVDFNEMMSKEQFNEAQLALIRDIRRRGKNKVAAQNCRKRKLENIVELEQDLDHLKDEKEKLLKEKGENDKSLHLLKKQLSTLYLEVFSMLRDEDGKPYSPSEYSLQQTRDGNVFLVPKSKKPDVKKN

[2] = tested on: PC-12; experiment: Inhibition of H202-induced apoptosis in rat PC-12 cells assessed as late apoptotic cells at 25 uM after 24 hrs by Annexin-V-FITC/PI-staining based flow cytometric analysis (reference value: 32.5%); assay type: functional; set-up: scale not given: the % may be the effect or the level left
Outline: (§1)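 PC12 cells seeded 2 × 10⁵/well for 24 h, pretreated 24 h with 12.5, 25, 50 or 100 µM compound, then given fresh medium containing 650 µM H2O2. Harvested cells washed in binding buffer, stained 5 min with Annexin V-FITC/PI, analysed by flow cytometry.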

[3] = tested on: PC-12; experiment: Upregulation of HO-1 expression in rat PC-12 cell incubated for 24 hrs by Western blot analysis; assay type: functional
Outline: (§2)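 PC12 cells treated with compound for 24 h; lysates resolved by SDS-PAGE, transferred to PVDF and probed for HO-1 and NQO1; band intensities quantified densitometrically. Mean ± SD of three independent experiments.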

[4] = target: T2, Nuclear factor erythroid 2-related factor 2 (Rattus norvegicus) (UniProt O54968); experiment: Induction of Nrf2 nuclear translocation in rat PC-12 cells assessed as Nrf2 accumulation in nucleus at 25 uM measured after 4 to 8 hrs by immunofluorescence analysis; assay type: cell-based; settings: filed as activator, time 4-8 hrs
T2 sequence (whole entry): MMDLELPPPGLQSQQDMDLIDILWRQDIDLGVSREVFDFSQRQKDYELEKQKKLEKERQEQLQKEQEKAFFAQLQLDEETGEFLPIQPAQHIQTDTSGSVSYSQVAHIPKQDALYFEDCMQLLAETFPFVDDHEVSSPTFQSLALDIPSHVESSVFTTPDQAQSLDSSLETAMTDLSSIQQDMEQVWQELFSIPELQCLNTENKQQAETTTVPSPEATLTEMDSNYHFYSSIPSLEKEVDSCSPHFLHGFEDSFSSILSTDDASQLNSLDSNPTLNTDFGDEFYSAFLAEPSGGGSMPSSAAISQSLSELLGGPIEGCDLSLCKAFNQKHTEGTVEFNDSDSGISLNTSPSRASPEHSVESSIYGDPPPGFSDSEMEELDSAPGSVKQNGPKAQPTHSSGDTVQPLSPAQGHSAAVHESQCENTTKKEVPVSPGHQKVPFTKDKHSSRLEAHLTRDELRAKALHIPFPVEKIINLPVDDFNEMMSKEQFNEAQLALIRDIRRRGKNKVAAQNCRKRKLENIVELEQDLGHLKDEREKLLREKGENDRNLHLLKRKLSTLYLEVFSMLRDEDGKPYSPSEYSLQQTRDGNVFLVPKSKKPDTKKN
Outline: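 PC12 cells exposed to 25 µM compound for 0, 4, 6 and 8 h; fixed in cold methanol (−20 °C, 20 min), anti-Nrf2 overnight, Dylight 594 secondary (1:500, 1 h), DAPI nuclear counterstain; imaged by fluorescence microscopy.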

[5] = tested on: PC-12; experiment: Inhibition of H202-induced apoptosis in rat PC-12 cells assessed as viable cells at 12.5 uM after 24 hrs by Annexin-V-FITC/PI-staining based flow cytometric analysis (reference value: 52.01%); assay type: functional; settings: read-out: Activity; outline: as §1
[6] = tested on: PC-12; experiment: Inhibition of H202-induced apoptosis in rat PC-12 cells assessed as early apoptotic cells at 100 uM after 24 hrs by Annexin-V-FITC/PI-staining based flow cytometric analysis (reference value: 15.16%); assay type: functional; set-up: scale not given: the % may be the effect or the level left; outline: as §1
[7] = tested on: PC-12; experiment: Inhibition of H202-induced apoptosis in rat PC-12 cells assessed as early apoptotic cells at 50 uM after 24 hrs by Annexin-V-FITC/PI-staining based flow cytometric analysis (reference value: 15.16%); assay type: functional; set-up: scale not given: the % may be the effect or the level left; outline: as §1
[8] = tested on: PC-12; experiment: Inhibition of H202-induced apoptosis in rat PC-12 cells assessed as early apoptotic cells at 25 uM after 24 hrs by Annexin-V-FITC/PI-staining based flow cytometric analysis (reference value: 15.16%); assay type: functional; set-up: scale not given: the % may be the effect or the level left; outline: as §1
[9] = tested on: PC-12; experiment: Inhibition of H202-induced apoptosis in rat PC-12 cells assessed as necrotic cells at 12.5 uM after 24 hrs by Annexin-V-FITC/PI-staining based flow cytometric analysis (reference value: 0.33%); assay type: functional; set-up: scale not given: the % may be the effect or the level left; outline: as §1
[10] = tested on: PC-12; experiment: Inhibition of H202-induced apoptosis in rat PC-12 cells assessed as late apoptotic cells at 100 uM after 24 hrs by Annexin-V-FITC/PI-staining based flow cytometric analysis (reference value: 32.5%); assay type: functional; set-up: scale not given: the % may be the effect or the level left; outline: as §1
[11] = tested on: PC-12; experiment: Inhibition of H202-induced apoptosis in rat PC-12 cells assessed as late apoptotic cells at 50 uM after 24 hrs by Annexin-V-FITC/PI-staining based flow cytometric analysis (reference value: 32.5%); assay type: functional; set-up: scale not given: the % may be the effect or the level left; outline: as §1
[12] = tested on: PC-12; experiment: Inhibition of H202-induced apoptosis in rat PC-12 cells assessed as early apoptotic cells at 12.5 uM after 24 hrs by Annexin-V-FITC/PI-staining based flow cytometric analysis (reference value: 15.16%); assay type: functional; set-up: scale not given: the % may be the effect or the level left; outline: as §1
[13] = tested on: Mus musculus; experiment: Neuroprotective activity in lesioned C57BL/6 mouse model of Parkinson's disease assessed as increase in time spent on rotarod at 100 mg/kg, po administered for 2 week before MPTP stimulation by rotarod test; assay type: functional; settings: time 2 weeks
Outline: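 Male 10-week-old C57BL/6 mice (20–23 g), n = 6/group. Prophylactic: oral compound (50 or 100 mg/kg in saline) 2 weeks, then MPTP-HCl 25 mg/kg i.p. in week 3. Therapeutic: MPTP-HCl 25 mg/kg i.p. 1 week, then oral 100 mg/kg 2 weeks. Saline vehicle. Pole/rotarod training last 3 days; TH immunohistochemistry on SNpc and striatum.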

[14] = tested on: PC-12; experiment: Upregulation of NQO1 expression in rat PC-12 cell incubated for 24 hrs by Western blot analysis; assay type: functional; outline: as §2
[15] = tested on: PC-12; experiment: Inhibition of H202-induced apoptosis in rat PC-12 cells assessed as viable cells at 25 uM after 24 hrs by Annexin-V-FITC/PI-staining based flow cytometric analysis (reference value: 52.01%); assay type: functional; settings: read-out: Activity; outline: as §1

With `COc1ccccc1/C=C/C=C/C(=O)N1CCCCC1` the fold change (FC) [1] was 3, the Activity [2] was 18.04% and the Activity [3] was “Active”. The Activity [4] was “Active”, the viability at 12.5 µM [5] was 61.4% and the Activity [6] was 12.11%. For the same compound, the Activity [7] was 12.01%, the Activity [8] was 12.72% and the Activity [9] was 0.3%. The Activity [10] was 29.28%, the Activity [11] was 12.95% and the Activity [12] was 12.26%. For the same compound, the Time [13] was 226.2 s, the Activity [14] was “Active” and the viability at 25 µM [15] was 69%.
